Source: ChEMBL document CHEMBL1148871, “Novel potent antimitotic heterocyclic ketones: synthesis, antiproliferative activity, and structure-activity relationships” (Bioorg Med Chem Lett, 2007)
pIC50: −log10 of the molar value.

Experiments:
[1] = tested on: CCRF-CEM; experiment: Antiproliferative activity against human CEM cells; type: functional, cell-based
[2] = tested on: PC-3; experiment: Antiproliferative activity against human PC3 cells; type: functional, cell-based
[3] = tested on: MOLT-3; experiment: Antiproliferative activity against human Molt3 cells; type: functional, cell-based
[4] = tested on: MCF7; experiment: Antiproliferative activity against human MCF7 cells; type: functional, cell-based
[5] = tested on: Bel-7402; experiment: Antiproliferative activity against human Bel7402 cells; type: functional, cell-based
[6] = tested on: DU-145; experiment: Antiproliferative activity against human DU145 cells; type: functional, cell-based
[7] = Antiproliferative activity against human DND1 cells; type: functional, cell-based
[8] = biological target: T1, Tubulin (Homo sapiens) (UniProt P68371+Q9H4B7+P0DPH7+P68366+Q13509+Q71U36+P04350+Q3ZCM7+P07437+P68363+Q9BQE3+Q6PEY2+Q13885+Q9BVA1+Q9BUF5); experiment: Inhibition of tubulin polymerization; type: protein-complex assay
Summary of the method: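 Purified […] in reaction buffer with GTP and Mg²⁺ was incubated for assembly with or without test compound (1–5 uM), with vincristine or paclitaxel (20 uM) as controls. Assembly was read as OD at 340 nm every 2 min. Each point is the mean of two independent experiments.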

[9] = biological target: T1, Tubulin (Homo sapiens); experiment: Inhibition of tubulin polymerization at 20 uM; type: protein-complex assay

Molecule `COc1ccc(C(=O)c2ccc3c(ccn3C)c2)cc1` has a pIC50 [1] of 5.95.

With `COc1cc(C(=O)c2ccc3c(ccn3C)c2)cc(OC)c1OC` the pIC50 [1] was 7.74, the pIC50 [2] was 7.60 and the pIC50 [3] was 7.74. It also gave a pIC50 [4] of 8.04, a pIC50 [5] of 7.68 and a pIC50 [6] of 7.59. The pIC50 [7] was 7.82.

`COc1ccc(C(=O)c2ccc3c(ccn3C)c2)cc1OC` showed a pIC50 [1] of 5.77.

In the case of `CCn1c2ccccc2c2cc(C(O)c3cc(OC)c(OC)c(OC)c3)ccc21` (centres undefined), the pIC50 [1] was 6.72.

`COc1ccc(C(=O)c2ccc3c(ccn3C)c2)c(OC)n1` gave a pIC50 [1] of 5.99.

In the case of `COc1ccc(OC)c(C(=O)c2ccc3c(ccn3C)c2)c1`, the pIC50 [1] was 5.63.

With `CCn1c2ccccc2c2cc(NS(=O)(=O)c3ccc(OC)cc3OC)ccc21` the pIC50 [1] was 7.24.

Work on `COc1cc(C(=O)c2cccc3ccn(C)c23)cc(OC)c1OC` yielded a pIC50 [1] of 6.51.

Molecule `COc1cc(C(O)c2ccc3c(ccn3C)c2)cc(OC)c1OC` (centres undefined) has a pIC50 [1] of 7.23, a pIC50 [2] of 6.93 and a pIC50 [3] of 7.42. It also gave a pIC50 [4] of 7.36, a pIC50 [5] of 7.06 and a pIC50 [6] of 6.99. For the same molecule, the pIC50 [7] was 7.23.

With `CCn1c2ccccc2c2cc(C(=O)c3ccc(OC)nc3OC)ccc21` the pIC50 [1] was 6.26.

`COc1cc(C(=O)c2ccc3ccn(C)c3c2)cc(OC)c1OC` showed a pIC50 [1] of 7.52, a pIC50 [2] of 7.12 and a pIC50 [3] of 7.74. It also gave a pIC50 [4] of 7.62, a pIC50 [5] of 7.57 and a pIC50 [6] of 7.12. The pIC50 [7] was 7.57.

For `CCn1c2ccccc2c2cc(C(=O)c3cc(OC)c(OC)c(OC)c3)ccc21`, the Activity [8] was “Dose-dependent effect”, the pIC50 [1] was 7.05 and the pIC50 [2] was 6.99. It also gave a pIC50 [3] of 7.29, a pIC50 [4] of 7.59 and a pIC50 [5] of 7.05. The pIC50 [6] was 7.41 and the pIC50 [7] was 7.68.

In the case of `CC[C@]1(O)C[C@H]2CN(CCc3c([nH]c4ccccc34)[C@@](C(=O)OC)(c3cc4c(cc3OC)N(C=O)[C@H]3[C@@](O)(C(=O)OC)[C@H](OC(C)=O)[C@]5(CC)C=CCN6CC[C@]43[C@@H]65)C2)C1`, the inhibition [9] was 87%.

In the case of `COc1cc(OC)cc(C(=O)c2ccc3c(ccn3C)c2)c1`, the pIC50 [1] was 5.77.

For `COc1cc(C(=O)c2ccc3occc3c2)cc(OC)c1OC`, the pIC50 [1] was 6.54.

`COc1cc(C(=O)c2ccc3[nH]ccc3c2)cc(OC)c1OC` showed a pIC50 [1] of 6.65.

`COc1ccc(/C=C\c2cc(OC)c(OC)c(OC)c2)cc1O` [COMBRETASTATIN A4] showed a pIC50 [7] of 8.60.

`COc1cc(C(=O)c2ccc3sccc3c2)cc(OC)c1OC` gave a pIC50 [1] of 6.52.

With `COc1ccc(C(=O)c2ccc3c(ccn3C)c2)c(OC)c1` the pIC50 [1] was 6.99, the pIC50 [2] was 6.69 and the pIC50 [3] was 7.62. For the same molecule, the pIC50 [4] was 7.07, the pIC50 [5] was 7.36 and the pIC50 [6] was 7.47. For the same molecule, the pIC50 [7] was 6.93.

Work on `CCn1c2ccccc2c2cc(NS(=O)(=O)c3cc(OC)ccc3OC)ccc21` yielded a pIC50 [1] of 7.21.

Work on `COc1cc([C@@H]2c3cc4c(cc3C(O)[C@H]3COC(=O)[C@H]23)OCO4)cc(OC)c1OC` (single isomer, unassigned) [PODOFILOX] yielded a pIC50 [7] of 7.92.

`CCn1c2ccccc2c2cc(NS(=O)(=O)c3cc(OC)c(OC)c(OC)c3)ccc21` showed a pIC50 [1] of 7.25, a pIC50 [2] of 6.70 and a pIC50 [3] of 7.70. The pIC50 [4] was 7.05, the pIC50 [5] was 6.70 and the pIC50 [6] was 6.22. It also gave a pIC50 [7] of 7.05.
